The source made the active and inactive calls. The calls are words filed in the database; no cut-off is given here.
Legend:
[1] = target: T1, Protein cereblon/Induced myeloid leukemia cell differentiation protein Mcl-1 (Homo sapiens, UniProt Q07820+Q96SW2); experiment: Induction of CRBN-mediated Mcl-1 degradation in human HeLa cells by Western blot analysis; assay type: cell-based
How it was run: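 HeLa cells (DMEM, 10% FBS, 37 °C, 5% CO2) treated 12 h with compound (10 µM, or 0–10 µM gradient; time course 0–24 h at 10 µM). Lysis in NP-40 buffer with protease inhibitors, equal protein loaded for SDS-PAGE and immunoblotting. Bands quantified relative to DMSO control. n=3 independent samples.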
Target sequence in this assay (Q07820 whole entry, looked up): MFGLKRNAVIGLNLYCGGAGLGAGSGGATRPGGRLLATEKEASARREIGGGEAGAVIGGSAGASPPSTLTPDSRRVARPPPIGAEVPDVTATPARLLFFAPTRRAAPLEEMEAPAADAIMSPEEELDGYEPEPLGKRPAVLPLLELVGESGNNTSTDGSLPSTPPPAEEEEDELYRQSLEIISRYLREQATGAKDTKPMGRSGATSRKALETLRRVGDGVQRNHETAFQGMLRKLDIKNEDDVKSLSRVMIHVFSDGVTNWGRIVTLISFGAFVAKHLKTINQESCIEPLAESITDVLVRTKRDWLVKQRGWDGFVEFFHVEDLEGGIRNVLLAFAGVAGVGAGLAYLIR
Target sequence in this assay (Q96SW2 whole entry, looked up): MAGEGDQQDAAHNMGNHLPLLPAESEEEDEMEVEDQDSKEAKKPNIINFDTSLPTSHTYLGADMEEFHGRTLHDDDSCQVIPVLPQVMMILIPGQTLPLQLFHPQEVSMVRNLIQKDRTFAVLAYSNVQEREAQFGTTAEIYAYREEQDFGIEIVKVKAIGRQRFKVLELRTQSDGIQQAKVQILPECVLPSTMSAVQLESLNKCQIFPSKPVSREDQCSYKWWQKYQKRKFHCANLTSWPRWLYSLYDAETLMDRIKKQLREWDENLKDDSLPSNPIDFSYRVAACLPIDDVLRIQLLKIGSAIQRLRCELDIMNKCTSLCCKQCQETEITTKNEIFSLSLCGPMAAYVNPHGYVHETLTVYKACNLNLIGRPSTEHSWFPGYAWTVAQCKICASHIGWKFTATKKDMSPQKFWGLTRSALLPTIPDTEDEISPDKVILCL

NCI-H23 = experiment: Cytotoxicity against human H23 cells incubated for 24 hrs by CCK8 assay; assay type: functional, cell-based
How it was run: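 H23 cells seeded at 4 × 10^4 per mL in RPMI with 10% FBS, L-glutamine and pen/strep. Treated 24 h at various concentrations or with DMSO vehicle (0.05%). Viability read by CCK8 and normalized against cell-free background and untreated cultures; mean ± s.e.m., n=3.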

[2] = target: T1, Protein cereblon/Induced myeloid leukemia cell differentiation protein Mcl-1; experiment: Induction of CRBN-mediated Mcl-1 degradation in human HeLa cells assessed as relative abundance at 10 uM after 12 hrs by Western blot analysis (reference value: 1); assay type: cell-based
Target sequence in this assay (Q07820 whole entry, looked up): as the sequence (Q07820 whole entry, looked up) above
Target sequence in this assay (Q96SW2 whole entry, looked up): as the sequence (Q96SW2 whole entry, looked up) above

[3] = target: T1, Protein cereblon/Induced myeloid leukemia cell differentiation protein Mcl-1; experiment: Induction of CRBN-mediated Mcl-1 degradation in human HeLa cells assessed as relative abundance at 1 uM after 12 hrs by Western blot analysis (reference value: 1); assay type: cell-based
Target sequence in this assay (Q07820 whole entry, looked up): as the sequence (Q07820 whole entry, looked up) above
Target sequence in this assay (Q96SW2 whole entry, looked up): as the sequence (Q96SW2 whole entry, looked up) above

[4] = target: T2, Protein cereblon/Apoptosis regulator Bcl-2 (Homo sapiens, UniProt P10415+Q96SW2); experiment: Induction of CRBN-mediated Bcl-2 degradation in human HeLa cells assessed as relative abundance at 10 uM after 12 hrs by Western blot analysis (reference value: 1); assay type: cell-based
[5] = target: T2, Protein cereblon/Apoptosis regulator Bcl-2; experiment: Induction of CRBN-mediated Bcl-2 degradation in human HeLa cells assessed as relative abundance at 1 uM after 12 hrs by Western blot analysis (reference value: 1); assay type: cell-based
[6] = target: T2, Protein cereblon/Apoptosis regulator Bcl-2; experiment: Induction of CRBN-mediated Bcl-2 degradation in human HeLa cells assessed as relative abundance at 3 uM after 12 hrs by Western blot analysis (reference value: 1); assay type: cell-based
[7] = target: T2, Protein cereblon/Apoptosis regulator Bcl-2; experiment: Induction of CRBN-mediated Bcl-2 degradation in human HeLa cells assessed as relative abundance at 0.3 uM after 12 hrs by Western blot analysis (reference value: 1); assay type: cell-based
[8] = target: T1, Protein cereblon/Induced myeloid leukemia cell differentiation protein Mcl-1; experiment: Induction of CRBN-mediated Mcl-1 degradation in human HeLa cells assessed as relative abundance at 0.1 uM after 12 hrs by Western blot analysis (reference value: 1); assay type: cell-based
Target sequence in this assay (Q07820 whole entry, looked up): as the sequence (Q07820 whole entry, looked up) above
Target sequence in this assay (Q96SW2 whole entry, looked up): as the sequence (Q96SW2 whole entry, looked up) above

[9] = target: T2, Protein cereblon/Apoptosis regulator Bcl-2; experiment: Induction of CRBN-mediated Bcl-2 degradation in human HeLa cells assessed as relative abundance at 0.1 uM after 12 hrs by Western blot analysis (reference value: 1); assay type: cell-based
[10] = target: T1, Protein cereblon/Induced myeloid leukemia cell differentiation protein Mcl-1; experiment: Induction of CRBN-mediated Mcl-1 degradation in human HeLa cells assessed as relative abundance at 0.3 uM after 12 hrs by Western blot analysis (reference value: 1); assay type: cell-based
Target sequence in this assay (Q07820 whole entry, looked up): as the sequence (Q07820 whole entry, looked up) above
Target sequence in this assay (Q96SW2 whole entry, looked up): as the sequence (Q96SW2 whole entry, looked up) above

[11] = target: T1, Protein cereblon/Induced myeloid leukemia cell differentiation protein Mcl-1; experiment: Induction of CRBN-mediated Mcl-1 degradation in human HeLa cells assessed as relative abundance at 3 uM after 12 hrs by Western blot analysis (reference value: 1); assay type: cell-based
Target sequence in this assay (Q07820 whole entry, looked up): as the sequence (Q07820 whole entry, looked up) above
Target sequence in this assay (Q96SW2 whole entry, looked up): as the sequence (Q96SW2 whole entry, looked up) above

[12] = target: T1, Protein cereblon/Induced myeloid leukemia cell differentiation protein Mcl-1; experiment: Induction of CRBN-mediated Mcl-1 degradation in human HeLa cells assessed as relative abundance at 10 uM measured at 2 hrs by Western blot analysis (reference value: 1); assay type: cell-based
How it was run: (§1)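 HeLa cells in DMEM with 10% FBS, exposed to 10 µM compound over a 0–24 h time course. Mcl-1 and Bcl-2 detected by immunoblot (NP-40 lysis, BCA-equalized SDS-PAGE, PVDF, ECL) and quantified relative to DMSO control; mean ± s.d., n=3 independent samples.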

[13] = target: T1, Protein cereblon/Induced myeloid leukemia cell differentiation protein Mcl-1; experiment: Induction of CRBN-mediated Mcl-1 degradation in human HeLa cells assessed as relative abundance at 10 uM measured at 4 hrs by Western blot analysis (reference value: 1); assay type: cell-based; how it was run: as §1
[14] = target: T1, Protein cereblon/Induced myeloid leukemia cell differentiation protein Mcl-1; experiment: Induction of CRBN-mediated Mcl-1 degradation in human HeLa cells assessed as relative abundance at 10 uM measured at 8 hrs by Western blot analysis (reference value: 1); assay type: cell-based; how it was run: as §1
[15] = target: T2, Protein cereblon/Apoptosis regulator Bcl-2; experiment: Induction of CRBN-mediated Bcl-2 degradation in human HeLa cells assessed as relative abundance at 10 uM measured at 20 hrs by Western blot analysis (reference value: 1); assay type: cell-based; how it was run: as §1
[16] = target: T1, Protein cereblon/Induced myeloid leukemia cell differentiation protein Mcl-1; experiment: Induction of CRBN-mediated Mcl-1 degradation in human HeLa cells assessed as relative abundance at 10 uM measured at 16 hrs by Western blot analysis (reference value: 1); assay type: cell-based; how it was run: as §1
[17] = target: T1, Protein cereblon/Induced myeloid leukemia cell differentiation protein Mcl-1; experiment: Induction of CRBN-mediated Mcl-1 degradation in human HeLa cells assessed as relative abundance at 10 uM measured at 20 hrs by Western blot analysis (reference value: 1); assay type: cell-based; how it was run: as §1
[18] = target: T1, Protein cereblon/Induced myeloid leukemia cell differentiation protein Mcl-1; experiment: Induction of CRBN-mediated Mcl-1 degradation in human HeLa cells assessed as relative abundance at 10 uM measured at 24 hrs by Western blot analysis (reference value: 1); assay type: cell-based; how it was run: as §1
[19] = target: T2, Protein cereblon/Apoptosis regulator Bcl-2; experiment: Induction of CRBN-mediated Bcl-2 degradation in human HeLa cells assessed as relative abundance at 10 uM measured at 2 hrs by Western blot analysis (reference value: 1); assay type: cell-based; how it was run: as §1
[20] = target: T2, Protein cereblon/Apoptosis regulator Bcl-2; experiment: Induction of CRBN-mediated Bcl-2 degradation in human HeLa cells assessed as relative abundance at 10 uM measured at 4 hrs by Western blot analysis (reference value: 1); assay type: cell-based; how it was run: as §1
[21] = target: T2, Protein cereblon/Apoptosis regulator Bcl-2; experiment: Induction of CRBN-mediated Bcl-2 degradation in human HeLa cells assessed as relative abundance at 10 uM measured at 8 hrs by Western blot analysis (reference value: 1); assay type: cell-based; how it was run: as §1
[22] = target: T2, Protein cereblon/Apoptosis regulator Bcl-2; experiment: Induction of CRBN-mediated Bcl-2 degradation in human HeLa cells assessed as relative abundance at 10 uM measured at 16 hrs by Western blot analysis (reference value: 1); assay type: cell-based; how it was run: as §1
[23] = target: T2, Protein cereblon/Apoptosis regulator Bcl-2; experiment: Induction of CRBN-mediated Bcl-2 degradation in human HeLa cells assessed as relative abundance at 10 uM measured at 24 hrs by Western blot analysis (reference value: 1); assay type: cell-based; how it was run: as §1
[24] = target: T1, Protein cereblon/Induced myeloid leukemia cell differentiation protein Mcl-1; experiment: Induction of CRBN-mediated Mcl-1 degradation in human HeLa cells at 10 uM measured at 24 hrs by Western blot analysis relative to control; assay type: cell-based; how it was run: as §1
[25] = target: T1, Protein cereblon/Induced myeloid leukemia cell differentiation protein Mcl-1; experiment: Induction of CRBN-mediated Mcl-1 degradation in human HeLa cells assessed as Mcl-1 removal activity measured at 12 hrs by Western blot analysis; assay type: cell-based
Target sequence in this assay (Q07820 whole entry): as the sequence (Q07820 whole entry, looked up) above
Target sequence in this assay (Q96SW2 whole entry): as the sequence (Q96SW2 whole entry, looked up) above

[26] = target: T1, Protein cereblon/Induced myeloid leukemia cell differentiation protein Mcl-1; experiment: Induction of CRBN-mediated Mcl-1 degradation in human K562 cells incubated for 12 hrs by Western blot analysis; assay type: cell-based
How it was run: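 K562 cells kept in RPMI1640 with 10% FBS at 37 °C, 5% CO2. After compound treatment, cells lysed in NP-40 buffer with protease inhibitors. Equal protein run on SDS-PAGE, then immunoblotted; protein levels quantified from the blots.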

T2 sequence (P10415 whole entry, looked up): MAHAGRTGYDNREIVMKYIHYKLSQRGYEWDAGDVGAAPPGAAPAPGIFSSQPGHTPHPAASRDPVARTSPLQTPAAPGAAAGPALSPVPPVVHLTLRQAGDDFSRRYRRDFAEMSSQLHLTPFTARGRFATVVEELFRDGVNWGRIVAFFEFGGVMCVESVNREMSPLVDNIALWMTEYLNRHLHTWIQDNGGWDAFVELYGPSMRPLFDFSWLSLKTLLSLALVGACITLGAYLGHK
T2 sequence (Q96SW2 whole entry, looked up): as the sequence (Q96SW2 whole entry, looked up) above

SMILES: CN1C(=O)CCC(N2C(=O)c3cccc(NCCCCCCNC(=O)CCCCC(=O)NCCN4C(=O)c5cccc6c(Sc7ccc(Br)cc7)ccc(c56)C4=O)c3C2=O)C1=O (configuration not stated)
- Activity [1]: inactive
- Activity (NCI-H23): Active

SMILES: N#CC1=C(NCCC(=O)O)c2ccc(Sc3ccc(Br)cc3)c3cccc(c23)C1=O
- fold change (FC) [2]: 0.6
- fold change (FC) [3]: 1.1
- fold change (FC) [4]: 1.1
- fold change (FC) [5]: 1.3
- fold change (FC) [6]: 1
- fold change (FC) [7]: 1.3
- fold change (FC) [8]: 1
- fold change (FC) [9]: 1.2
- fold change (FC) [10]: 1.1
- fold change (FC) [11]: 0.8
- fold change (FC) [12]: 1
- fold change (FC) [13]: 1
- fold change (FC) [14]: 0.9
- fold change (FC) [15]: 1.1
- fold change (FC) [16]: 0.5
- fold change (FC) [17]: 0.3
- fold change (FC) [18]: 0.2
- fold change (FC) [19]: 1.1
- fold change (FC) [20]: 1.2
- fold change (FC) [21]: 1.3
- fold change (FC) [22]: 1
- fold change (FC) [23]: 1.1
- Activity [24]: 80%
- DC50 [25]: 3.6 µM
- Activity [26]: Active

— ChEMBL document CHEMBL4321796, “Proteolysis Targeting Chimeras for the Selective Degradation of Mcl-1/Bcl-2 Derived from Nonselective Target Binding Ligands” (J Med Chem, 2019)
